# Results pooled from the literature.
# Each line is one published result; the experiments were not run side by side.
# AHR: Aryl hydrocarbon receptor (AHR, Homo sapiens, UniProt P35869)
# SLC10A2: Ileal sodium/bile acid cotransporter (SLC10A2, Homo sapiens, UniProt Q12908)
SMILES,target,assay,conditions,quantity,value
COC(=O)c1cccc(C(=O)c2c[nH]c3c2ccc2ccccc23)n1,AHR,"reporter gene, agonist, luciferase",,EC50,0.015 µM
CCN(CC)CCCC(C)Nc1ccnc2cc(Cl)ccc12 (stereo not drawn),SLC10A2,"transporter uptake, inhibitor",,Ki,6320 µM
CN(C)C(=O)c1cccc(C(=O)c2c[nH]c3ccccc23)n1,AHR,"reporter gene, agonist, luciferase",,EC50,0.351 µM
COC(=O)C1=C(C)NC(C)=C(C(=O)OCC(C)C)C1c1ccccc1[N+](=O)[O-] (stereo not drawn),SLC10A2,"transporter uptake, inhibitor",,Ki,4.77 µM
CSCC[C@H](NC(=O)[C@@H](NC(=O)[C@@H](N)Cc1ccc(O)cc1)C(C)C)C(=O)NCC(=O)N[C@@H](Cc1c[nH]cn1)C(=O)N[C@@H](Cc1ccccc1)C(=O)N[C@@H](CCCNC(=N)N)C(=O)N[C@@H](Cc1c[nH]c2ccccc12)C(=O)N[C@@H](CC(=O)O)C(=O)O,"Melanocortin receptor 5 (MC5R, Homo sapiens, UniProt P33032)","reporter gene, agonist",,EC50,4.46 µM
COCCOC(=O)C1=C(C)NC(C)=C(C(=O)OC/C=C/c2ccccc2)C1c1cccc([N+](=O)[O-])c1 (stereo not drawn),SLC10A2,"transporter uptake, inhibitor",,Ki,45.2 µM
N=C(N)c1ccc(CN)cc1,"Coagulation factor X (F10, Homo sapiens, UniProt P00742)","binding, BLI",,Kd,1700 µM
Cc1cnc(-c2ccc(-c3ccc(NC(=O)Nc4c(F)cc(F)cc4F)cc3F)c3c2C(=O)NC3)[nH]1,"Epithelial discoidin domain-containing receptor 1 (DDR1, Homo sapiens, UniProt Q08345)","binding, competition with immobilised ligand",,Kd,0.0021 µM
CCOC(=O)C1=C(C)NC(C)=C(C(=O)OCC)C1c1c(F)c(F)c(F)c(F)c1F,SLC10A2,"transporter uptake, inhibitor",,Ki,23.1 µM
CC[C@H](C)[C@H](NC(=O)[C@H](CCCCN)NC(=O)[C@H](CO)NC(=O)[C@H](CC(=O)O)NC(=O)[C@H](CCCCN)NC(=O)[C@H](CCCCN)NC(=O)CNC(=O)[C@H](Cc1c[nH]cn1)NC(=O)[C@@H](N)CCC(N)=O)C(=O)N[C@H](C(=O)N[C@@H](CC(=O)O)C(=O)N[C@@H](Cc1c[nH]cn1)C(=O)N[C@@H](Cc1ccccc1)C(=O)N[C@@H](CCSC)C(=O)N[C@@H](CCCNC(=N)N)C(=O)O)[C@@H](C)O,"Proliferating cell nuclear antigen (PCNA, Homo sapiens, UniProt P12004)","binding, ITC",pH 7.4,Kd,45.3 µM
C#Cc1cccc(Nc2ncnc3cc(OC)c(OCCCCCCC(=O)NO)cc23)c1,"Polyamine deacetylase HDAC10 (HDAC10, Homo sapiens, UniProt Q969S8)",cell-free assay,,Kd,7.38 µM
COC(=O)c1ccc(C(=O)c2c[nH]c3ccccc23)cc1,AHR,"reporter gene, agonist, luciferase",,EC50,> 10 µM
O=C(N[C@H]1COC(=O)[C@@H](NC(=O)c2cccc(O)c2O)COC(=O)[C@@H](NC(=O)c2cccc(O)c2O)COC1=O)c1cccc(O)c1O,"Neutrophil gelatinase-associated lipocalin (LCN2, Homo sapiens, UniProt P80188, C107S)","binding, fluorescence",pH 7.4,Kd,0.0036 µM
Cc1[nH]c2ccccc2c1C(=O)c1ccccc1,AHR,"reporter gene, agonist, luciferase",,EC50,> 10 µM
CCc1c(C)sc(NC(=O)C(Sc2ccccc2)c2ccccc2)c1C(=O)OC (stereo not drawn),"Cannabinoid receptor 2 (CNR2, Homo sapiens, UniProt P34972)","cAMP, agonist, TR-FRET",,EC50,0.0251 µM
